Only some compounds are listed: those with a hit (about 3.9% of all), similar ones and a draw of the others.
TAAR1 antag: antagonists of human TAAR1; Q96RJ0; CHO RD-HGA16 TAAR1, Fluo-8 calcium fluorescence, antagonist; inhibition, % at 3 µM; actives 1.5% (n = 360,000); AID 624466;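 active = inhibition above a per-plate cutoff, the mean inhibition of test compounds on that plate plus 3 SD, cut at about 49% in these data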;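 note: 0% = DMSO plus EC80 beta-PEA response and 100% = DMSO alone without agonist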
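Test system: hTAAR1-expressing CHO RD-HGA16 cells, Gα16-coupled; Probe or stimulus: EC80 β-phenethylamine stimulus; Compound dosing: single nominal final test compound concentration of 3 µM; Timing: 140 s kinetic read after compound, 140 s after agonist; Signal: Fluo-8 calcium-sensitive fluorescence; Measure: % inhibition of agonist calcium response; Controls: DMSO and EC80 PEA controls.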
OX1R antag-1: antagonists of human orexin 1 receptor (OX1R). O43613. OX1R-expressing cells, FRET antagonist read-out. inhibition, % at 6.6 µM. actives 1.8% (n = 330,000). AID 485270; in the data active = inhibition mostly above about 38%, no sharp cut-off; inactive = mostly below about 40%;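 note: 0% = agonist challenge alone and 100% = reference antagonist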
Target sequence (O43613 whole entry, looked up): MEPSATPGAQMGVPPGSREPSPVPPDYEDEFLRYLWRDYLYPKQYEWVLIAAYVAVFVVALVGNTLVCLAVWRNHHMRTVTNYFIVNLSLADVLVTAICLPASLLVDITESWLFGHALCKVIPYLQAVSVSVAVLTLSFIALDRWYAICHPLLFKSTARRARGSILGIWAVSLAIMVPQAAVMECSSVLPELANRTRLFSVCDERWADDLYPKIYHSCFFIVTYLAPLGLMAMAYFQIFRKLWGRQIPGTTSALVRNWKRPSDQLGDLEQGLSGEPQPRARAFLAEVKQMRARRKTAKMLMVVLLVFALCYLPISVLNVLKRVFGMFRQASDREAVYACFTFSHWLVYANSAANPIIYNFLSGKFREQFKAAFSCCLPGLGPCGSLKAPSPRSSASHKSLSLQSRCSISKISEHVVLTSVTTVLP
OX1R antag-2: antagonists of human orexin 1 receptor; inhibition, % at 5 µM; CHO/OX1R cells, Fluo-8 calcium fluorescence, orexin A; actives 0.43% (n = 330,000);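 active = inhibition above its plate's threshold, mean inhibition of all tested compounds on the plate plus 3 SD, cut at about 37% in these data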;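 note: 0% = orexin A challenge wells and 100% = SB-334867-A antagonist wells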
CHO parental Ca: counter-screen: ATP calcium response change in parental CHO cells | inhibition, % at 5.6 µM | parental CHO-K1, ATP-induced calcium, Fluo-8 fluorescence | actives 0.63% (n = 330,000) | AID 463079;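 active = inhibition above that plate's mean sample inhibition plus 3 SD, cut at about 26% in these data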;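 note: 0% = ATP-challenged DMSO wells and 100% = DMSO wells without ATP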
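Material: parental CHO cells / Compound: single nominal dose of 5.6 µM per compound / Signal: Fluo-8 fluorescence / Replicates: singlicate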
TAAR1 ag: agonists of human TAAR1 | Q96RJ0 | CHO RD-HGA16 TAAR1, Fluo-8 calcium fluorescence; vehicle wells 0%, saturating PEA agonist 100% | activation, % at 3 µM | actives 0.99% (n = 360,000) | AID 624467;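 active = activation above the mean activation of all test compounds in the run plus 3 SD, cut at about 38% in these data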
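Test system: RD-HGA16 (CHO) cells co-expressing Gα16 and hTAAR1 | Doses: Single dose, 3 µM | Schedule: 17-24 h seeding, 75 min 37 °C dye, 30 min RT | Evaluation: % activation from peak over basal fluorescence ratio, DMSO-to-PEA scaled | Technique: Kinetic Fluo-8 calcium fluorescence | Benchmarks: Low control DMSO, high control PEA (EC100)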
An asterisk follows results filed as active.

For CC1(c2ccccc2)NC(=O)N(CC(=O)Nc2ccc([N+](=O)[O-])cc2)C1=O (centres undefined) the results were TAAR1 antag 1, OX1R antag-1 25, OX1R antag-2 0, CHO parental Ca 7 and TAAR1 ag 2.
O=C(NCCC(NS(=O)(=O)OCC(Cl)(Cl)Cl)c1ccccc1)C(F)(F)F (centres undefined) was read as TAAR1 antag 7, OX1R antag-1 11, OX1R antag-2 -26, CHO parental Ca -19 and TAAR1 ag 9.
CCOc1ccc(-c2c(C(=O)N/N=C/c3c[nH]c4ccccc34)nnn2-c2nonc2N)cc1 was read as TAAR1 antag 53*, OX1R antag-1 23, OX1R antag-2 16, CHO parental Ca 17 and TAAR1 ag 4.
Screening CC(C)(C)S(=O)(=O)N1C[C@@H]2CC(=O)C(CCO)=C2[C@H]1CCO returned TAAR1 antag -15 and TAAR1 ag 5.
For Cc1[nH]c2ccccc2c1SCCNC(=O)c1ccc(Br)o1 the results were TAAR1 antag 27, OX1R antag-1 66*, OX1R antag-2 24, CHO parental Ca -25 and TAAR1 ag 3.
`Nc1[nH]c(C(=O)c2ccccc2)c(-c2ccc3ccccc3c2)c1C(=O)NCc1ccc(F)cc1` gave TAAR1 antag -32 and TAAR1 ag 5.
`C[C@H](c1ccccc1)N1C[C@H](COCc2ccccc2)Oc2cc(N3CC[C@@H](O)C3)ccc2S1(=O)=O` gave TAAR1 antag 3 and TAAR1 ag 4.
`O=C(COC(=O)c1cc([N+](=O)[O-])ccc1N1CCOCC1)Nc1cccc(F)c1` gave TAAR1 antag 0, OX1R antag-1 71*, OX1R antag-2 5, CHO parental Ca 4 and TAAR1 ag 7.
For O=S(=O)(c1ccc(Br)c2nsnc12)N1CCOCC1 the results were TAAR1 antag 9, OX1R antag-1 40*, OX1R antag-2 1, CHO parental Ca -3 and TAAR1 ag 1.
Screening COc1ccc(CCn2c(=N)c(C(=O)NCc3ccco3)cc3c(=O)n4ccccc4nc32)cc1OC returned TAAR1 antag 1 and TAAR1 ag 0.
Screening Oc1ccc(Oc2ccc3c(C(F)(F)F)cc(C(F)(F)F)nc3n2)cc1 returned TAAR1 antag -16, OX1R antag-1 -1, OX1R antag-2 13, CHO parental Ca 49* and TAAR1 ag 4.
For Cc1ccc(-n2[nH]c(C)c(/C=N/NC(=O)c3ccc(O)cc3O)c2=O)cc1 the results were OX1R antag-1 38*, OX1R antag-2 -5 and CHO parental Ca -4.
C=C(C)COc1ccc(-c2[nH]ncc2Oc2cccc(OC)c2)c(O)c1 was read as TAAR1 antag 8, OX1R antag-1 13, OX1R antag-2 31, CHO parental Ca 75* and TAAR1 ag 0.
Screening CCCNC(=O)Cn1c(=O)/c(=C/c2ccc(-c3ccc([N+](=O)[O-])cc3)o2)s/c1=C\C(=O)C(C)(C)C returned TAAR1 antag 11 and TAAR1 ag 14.
For CNS(=O)(=O)c1cc(S(=O)(=O)NC)c2cccc3c2c1NC3=O the results were TAAR1 antag 5, OX1R antag-1 66*, OX1R antag-2 -5, CHO parental Ca 7 and TAAR1 ag 5.
CCCCOc1ncnc2c1[nH]c1ccc(C)cc12 was read as TAAR1 antag 18, OX1R antag-1 28, OX1R antag-2 7, CHO parental Ca 56* and TAAR1 ag -2.
For Cc1cc2nn(-c3cccc4ccccc34)nc2cc1NC(=O)c1cccs1 the results were TAAR1 antag 15, OX1R antag-1 57*, OX1R antag-2 -1, CHO parental Ca -7 and TAAR1 ag 1.
Screening O=C(CNC(=O)c1ccc2c(c1)OCO2)N/N=C(Br)/C=C/c1ccccc1 returned TAAR1 antag 8, OX1R antag-1 30, OX1R antag-2 -2, CHO parental Ca -10 and TAAR1 ag 41*.
O=C(COC(=O)c1ccccc1NS(=O)(=O)c1ccc(Cl)cc1)NCc1ccccc1 was read as TAAR1 antag 6, OX1R antag-1 49*, OX1R antag-2 -26, CHO parental Ca -9 and TAAR1 ag 3.
Screening O=C(C1CCC1)N1CCc2cc(S(=O)(=O)NCCN3CCN(c4ccccc4F)CC3)ccc21 returned TAAR1 antag 23, OX1R antag-1 31, OX1R antag-2 14, CHO parental Ca 51* and TAAR1 ag 4.
`C#CCN1CC(COc2ccccc2)OCCS1(=O)=O` (centres undefined) gave TAAR1 antag 1 and TAAR1 ag 2.
`Cc1c(NC(=S)NC(=O)Cc2ccccc2)cccc1C(=O)O` gave TAAR1 antag 12, OX1R antag-1 5, OX1R antag-2 -6, CHO parental Ca 2 and TAAR1 ag 9.
For CCCCNC(=O)C1(C)CCCCN1C(=O)c1ccc2sccc2c1 (centres undefined) the results were TAAR1 antag -23 and TAAR1 ag 0.
Screening CSCC[C@H]1COC[C@@H](Cc2ccccc2)N1c1ccccc1 returned TAAR1 antag -12 and TAAR1 ag 1.
For Cc1ccc(Cl)cc1N1CCN(C(=O)C2CCN(S(=O)(=O)c3cccnc3)CC2)CC1 the results were TAAR1 antag 23, OX1R antag-1 32, OX1R antag-2 21, CHO parental Ca 15 and TAAR1 ag 13.
Cc1ccc(Cl)cc1N1CCN(C(=O)CCS(=O)(=O)c2ccc3c(c2)NC(=O)CO3)CC1 was read as TAAR1 antag 63*, OX1R antag-1 17, OX1R antag-2 17, CHO parental Ca -11 and TAAR1 ag 16.
Screening Cn1cnnc1SCC(=O)Nc1ncc([N+](=O)[O-])s1 returned TAAR1 antag -7, OX1R antag-1 35*, OX1R antag-2 -5, CHO parental Ca 6 and TAAR1 ag 2.
Screening O=C(CC1SC(=Nc2ccccc2)N(CCCO)C1=O)Nc1ccc(Cl)cc1 (centres undefined) returned OX1R antag-1 11, OX1R antag-2 77* and CHO parental Ca 66*.
`CCOC(=O)c1sc(N)c(C#N)c1CSc1nc2ccc(OCC)cc2[nH]1` gave TAAR1 antag -24, OX1R antag-1 47*, OX1R antag-2 -21, CHO parental Ca -18 and TAAR1 ag -2.
`COc1ccc(C(=O)OCC(=O)N2CCCCC2)cc1[N+](=O)[O-]` gave TAAR1 antag -9, OX1R antag-1 20, OX1R antag-2 -11, CHO parental Ca -5 and TAAR1 ag 3.
Screening O=C1CN(C(=O)c2ccccc2Br)C(c2ccc(F)cc2)c2cc(F)ccc2N1 (centres undefined) returned TAAR1 antag 8, OX1R antag-1 4, OX1R antag-2 -34, CHO parental Ca -21 and TAAR1 ag 41*.

Source: PubChem BioAssay
